Assay outcomes: PubChem, several laboratories
In the library only some 1.9% were active in any assay of this set; here they are far more common.
LEDGF integ inh: blocks HIV-1 LEDGF/p75-dependent DNA integration; AID 743269; 370,000 compounds, 0.64% hits; inhibition, % at 3.7 µM; TR-FRET IN-LEDGF/p75 DNA integration, Eu/Cy5;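 active means inhibition above the screen-wide mean plus 3 SD, cut at about 13% in these data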;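 further: signal is the Cy5 over europium emission ratio at 671 and 618 nm; 0% = plate median of compound wells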
MBD2 DNA inh: MBD2-methylated oligo binding inhibition; TR-FRET, MBD2 binding to methylated oligonucleotide; Q9UBB5; 370,000 compounds, 0.31% hits; inhibition, % at 4.4 µM; in the data active means inhibition above about 13%
Target sequence (Q9UBB5 whole entry, looked up): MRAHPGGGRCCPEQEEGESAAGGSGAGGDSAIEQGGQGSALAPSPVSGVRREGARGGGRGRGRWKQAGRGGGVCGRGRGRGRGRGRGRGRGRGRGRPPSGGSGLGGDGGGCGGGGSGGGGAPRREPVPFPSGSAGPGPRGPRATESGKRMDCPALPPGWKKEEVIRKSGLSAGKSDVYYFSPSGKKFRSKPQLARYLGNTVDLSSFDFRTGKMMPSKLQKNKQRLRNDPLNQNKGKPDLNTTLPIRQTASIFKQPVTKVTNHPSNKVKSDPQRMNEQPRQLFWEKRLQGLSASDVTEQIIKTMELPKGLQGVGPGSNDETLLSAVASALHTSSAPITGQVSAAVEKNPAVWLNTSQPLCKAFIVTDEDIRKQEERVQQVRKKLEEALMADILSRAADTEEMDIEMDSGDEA
NSD2 HMT inh: inhibitors of human histone methyltransferase NSD2; inhibition, % at 12.5 µM; NSD2 peptide methylation, AlphaScreen, 120 min; 310,000 compounds, 0.54% hits; in the data active means inhibition above about 50%
Casp6 inh: caspase-6 (human) enzyme inhibition; purified caspase-6, Z-VEID-R110 cleavage fluorescence; inhibition, % at 12.5 µM; 350,000 compounds, 0.53% hits; AID 686996;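 active means mean inhibition across replicates at least about 35%, with every replicate also reaching that limit, limit read from the data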;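 further: 0% = median of neutral control wells and 100% = no fluorescence left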
Target sequence (P55212 24-179 limits assumed): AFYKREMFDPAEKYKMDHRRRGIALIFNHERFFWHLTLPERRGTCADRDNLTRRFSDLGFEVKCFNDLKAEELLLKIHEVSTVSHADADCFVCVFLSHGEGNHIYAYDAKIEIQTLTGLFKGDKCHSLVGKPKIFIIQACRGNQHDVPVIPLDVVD
Target sequence (P55212 194-293 limits assumed): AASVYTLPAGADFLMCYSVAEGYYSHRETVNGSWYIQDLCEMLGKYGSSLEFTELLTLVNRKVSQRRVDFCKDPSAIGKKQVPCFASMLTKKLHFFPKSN
UHRF1 MBD2 ctr: blocks human UHRF1 binding to methylated DNA; Q96T88; UHRF1 binding to methylated oligo, TR-FRET; inhibition, % at 4.4 µM; 370,000 compounds, 0.75% hits; in the data active means inhibition above about 21%;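 further: UHRF1 SRA domain binding a hemimethylated CpG hairpin DNA probe; 0% = median of test compound wells and 100% = reference inhibitor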
TDP2 absorb: TDP2 (human) inhibition, absorbance primary screen. AID 720702. inhibition, % at 12.8 µM. recombinant TDP2, T5PNP hydrolysis, p-nitrophenol absorbance 415 nm. 370,000 compounds, 0.34% hits;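 active means inhibition above the mean of all tested compounds plus 3 SD, set per campaign, cut at about 25% in these data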;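 further: 0% = DMSO with enzyme and 100% = buffer with substrate but no TDP2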
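Read-out basis: percent inhibition. System: recombinant human TDP2. Buffer or medium: Mg2+-containing Tris-HCl buffer, pH 7.5. Repeats: single replicate. Timing: reaction 2 h, 37 °C. Benchmarks: high control without enzyme, low control DMSO plus TDP2. Probe or stimulus: 5 mM T5PNP. Doses: 12.8 µM only. Measured by: epi absorbance of p-nitrophenol freed from T5PNP by hydrolysis.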
IN multimer act: HIV-1 integrase multimerization activation, counter-screen; shares compounds with LEDGF integ inh; TR-FRET HIV-1 integrase multimerization, biochemical; activation, % at 7.7 µM; 2,000 compounds, 17% hits; AID 1053131; in the data active means activation above about 8.9%
TRFRET interf: TR-FRET optical interference, LEDGF/p75 integration counter-screen; inhibition, % at 7.7 µM; AID 1053135; shares compounds with LEDGF integ inh; TR-FRET optical interference counterscreen, HIV-1 IN multimerization; 2,000 tested, under 10 active;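 active means inhibition above the mean over all tested compounds plus 3 SD, which no compound reached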;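 further: 0% = integrase with antibodies and DMSO and 100% = antibodies without integrase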
LEDGF integ conf: confirmation of HIV-1 LEDGF/p75-dependent integration inhibitors; 2,000 compounds, 36% hits; TR-FRET LEDGF/p75-dependent HIV-1 integration, biochemical; AID 1053136; shares compounds with LEDGF integ inh; inhibition, % at 3.7 µM; in the data active means inhibition above about 14%
Numbers without * were called inactive; . = not tested or not shown.

SMILES | LEDGF integ inh | MBD2 DNA inh | NSD2 HMT inh | Casp6 inh | UHRF1 MBD2 ctr | TDP2 absorb | IN multimer act | TRFRET interf | LEDGF integ conf
O=C(CCC(=O)c1ccccc1)Nc1ccccc1 | 14* | 1 | 0 | -5 | 3 | -9 | 0 | 2 | -1
COC(=O)c1sccc1N/C=C(\C#N)S(=O)(=O)C(C)(C)C | 79* | -1 | -5 | -1 | 2 | -9 | 0 | 0 | 0
O=C(c1ccccn1)N1C[C@H]2[C@@H](c3ccccc31)[C@H](CO)N2C(=O)Cc1ccccc1 | . | . | . | 4 | . | . | . | . | .
O=C(CN1C(=O)NC2(CCOc3ccccc32)C1=O)c1ccc(Br)cc1 (configuration not stated) | -4 | 4 | 2 | 3 | 0 | -5 | . | . | .
CCOC(=O)c1ccc(NC2OC(=O)c3ccccc32)cc1 (configuration not stated) | 20* | 0 | -3 | . | -1 | 6 | -1 | 2 | -6
Cc1cc(Nc2ccccc2Cl)c2ccccc2n1 | -2 | -2 | -1 | 2 | -1 | -3 | . | . | .
COc1ccc(C2C(C#N)=C(N)Oc3cc(N)ccc32)cc1 (configuration not stated) | 18* | 4 | 1 | 2 | -3 | 4 | -1 | 5 | -5
CCCCNC(=O)c1ccc2nc(-c3ccco3)c(-c3ccco3)nc2c1 | 50* | 0 | . | 72* | 28* | -3 | 6 | -28 | 33*
CC(C)NC(=O)N(C)C[C@@H]1OCCCC[C@@H](C)Oc2ccc(NC(=O)CCCCCC(=O)Nc3ccccc3N)cc2C(=O)N([C@H](C)CO)C[C@@H]1C | . | . | . | -1 | . | . | . | . | .
N#C/C(=C(/O)CCl)c1nnc2n1CCCCC2 | -4 | 2 | 0 | 4 | 3 | -1 | . | . | .
Cc1cccn2c(=O)c3cc(C#N)c(=NC(=O)c4ccccc4)n(Cc4ccco4)c3nc12 | 16* | 0 | -1 | 13 | 6 | -14 | -3 | 15 | 26*
O=C(CN1CCN(S(=O)(=O)c2ccc(Cl)cc2)CC1)NC1CC1 | 34* | 0 | -6 | -1 | 0 | -9 | 0 | 2 | -3
Cc1cc(NC(=O)CC#N)n(-c2ccccc2)n1 | 16* | 0 | 0 | -1 | 0 | 1 | -2 | 10 | -6
CC[C@H](C)/C=C(C)/C=C/C1=CC2=CC(=O)[C@]3(C)OC(=O)[C@@H](C(C)=O)[C@@H]3C2=CO1 | 6 | 3 | . | 19 | 1 | -4 | . | . | .
CNc1ccc(Br)cc(C(=O)/C=C/c2cccc(Cl)c2Cl)c1=O | 15* | -1 | 8 | 7 | 5 | -8 | 0 | -1 | 21*
Cc1cc(-c2cc(C)c(N)cc2C)c(C)cc1N | 14* | 1 | 5 | -2 | 1 | 8 | 2 | -10 | 1
COC(=O)c1oc2c(c1C)C(=O)CCC2 | -6 | 2 | -2 | 3 | 3 | 0 | . | . | .
CCc1ccc2c(c1)C(NC(C)=O)C(=O)N2CCN1CCOCC1 (configuration not stated) | 15* | -9 | -2 | 54* | -2 | 22 | -1 | 3 | 33*
COc1ccccc1Nc1cc(C(=O)NC2CCCC2)c2ccccc2n1 | -3 | -2 | -2 | -1 | 1 | -2 | . | . | .
Cc1ccc(N2C(=O)/C(=C/c3ccco3)SC2=S)cc1 | 19* | 2 | 0 | 7 | 11 | 2 | 0 | 0 | 11
CCOC(=O)C1=C(C)N(c2ccc(OC)cc2)C(=O)/C1=C\c1ccc(O)c(OCC)c1 | 5 | -8 | 19 | 4 | -7 | -5 | . | . | .
COc1ccc(C)cc1NC(=O)NC1CCN(Cc2ccccc2)CC1 | 0 | 1 | 1 | . | 3 | 0 | . | . | .
O=C1S/C(=C\C=C\c2ccco2)C(=O)N1c1ccc(O)cc1 | 31* | 4 | 5 | 43* | 10 | 7 | 17* | -60 | 28*
CCOC(=O)SC1=N/C(=C\c2ccc(N(C)C)cc2)C(=O)S1 | -5 | -3 | 14 | 7 | -2 | 5 | . | . | .
C[C@H]1C(C(=O)N(C)C2CCCCC2)=Cc2c(n(-c3ccc(F)cc3)c(=O)n2CCCOc2ccccc2)C=C1c1ccccc1 | 44* | 4 | . | 0 | 1 | -4 | 0 | -1 | 17*
SMILES | LEDGF integ inh | MBD2 DNA inh | NSD2 HMT inh | Casp6 inh | UHRF1 MBD2 ctr | TDP2 absorb | IN multimer act | TRFRET interf | LEDGF integ conf
Cc1cccc(/N=C/c2sc3ccccc3c2O)n1 | 50* | -4 | 11 | 2 | 0 | -3 | 8 | -41 | -1
CN(C)CC#Cc1ccc([C@H]2[C@@H](CO)N3CCCCN(S(=O)(=O)c4ccccc4)C[C@H]23)cc1 | . | . | . | -3 | . | . | . | . | .
CO[C@@H]1CC[C@H]2CCOc3c(C#N)cccc3C(=O)N(C)C[C@@H](C)C(=O)N(C)C[C@H]1O2 | . | . | . | 1 | . | . | . | . | .
O=C(COC(=O)c1ccc(Br)o1)Nc1nc2ccccc2s1 | -1 | 0 | 0 | . | -3 | 3 | . | . | .
Cc1cc(/C=N/n2cnnc2)c(C)n1-c1ccc(Cl)cc1 | -7 | -1 | 3 | . | -1 | -10 | . | . | .
COC(=O)CC1=NN(c2ccc(OC)cc2)C(=O)C1 | 1 | -6 | 0 | 4 | -4 | 0 | . | . | .
CCOC(=O)c1oc2c(O)c(O)ccc2c(=O)c1-c1nncn1-c1ccccc1 | 45* | 8 | 34 | . | 9 | -5 | 6 | -20 | 40*
NC(Cc1ccc(O)c([N+](=O)[O-])c1)C(=O)O (configuration not stated) | -1 | 2 | -2 | . | 2 | 4 | . | . | .
CN(C)c1ncnc2c1ncn2[C@H]1CN(Cc2cccnc2)C[C@@H](CO)O1 | 52* | 1 | 0 | 0 | -1 | 4 | -1 | 5 | -6
